Measurements: ChEMBL document CHEMBL4130613, “Identification and Proposed Relative and Absolute Configurations of Niphimycins C-E from the Marine-Derived Streptomyces sp. IMB7-145 by Genomic Analysis” (J Nat Prod, 2018)
≈ marks a conversion by molar mass, not a printed value.

Key:
[1] = test system: Staphylococcus epidermidis; assay: Antibacterial activity against methicillin-resistant Staphylococcus epidermidis 12-8 after 18 hrs by agar dilution method; assay type: functional; details: 12-8, 18 h
Staphylococcus aureus [2] = assay: Antibacterial activity against methicillin-resistant Staphylococcus aureus ATCC 33591 after 18 hrs by agar dilution method; assay type: functional; details: ATCC 33591, 18 h
Staphylococcus aureus [3] = assay: Antibacterial activity against methicillin-resistant Staphylococcus aureus 12-33 after 18 hrs by agar dilution method; assay type: functional; details: 12-33, 18 h
Enterococcus faecalis [4] = assay: Antibacterial activity against vancomycin-resistant Enterococcus faecalis ATCC 51299 after 18 hrs by agar dilution method; assay type: functional; details: ATCC 51299, 18 h
Enterococcus faecalis [5] = assay: Antibacterial activity against vancomycin-resistant Enterococcus faecalis 09-9 after 18 hrs by agar dilution method; assay type: functional; details: 09-9, 18 h
Enterococcus faecium [6] = assay: Antibacterial activity against vancomycin-resistant Enterococcus faecium ATCC 700221 after 18 hrs by agar dilution method; assay type: functional; details: ATCC 700221, 18 h
Enterococcus faecium [7] = assay: Antibacterial activity against vancomycin-resistant Enterococcus faecium 12-1 after 18 hrs by agar dilution method; assay type: functional; details: 12-1, 18 h
Candida albicans = assay: Antifungal activity against Candida albicans ATCC 10231 after 18 hrs by agar dilution method; assay type: functional; details: ATCC 10231, 18 h
Escherichia coli [8] = assay: Antibacterial activity against extended-spectrum beta-lactamase-negative Escherichia coli ATCC 25922 after 18 hrs by agar dilution method; assay type: functional; details: ATCC 25922, 18 h
Escherichia coli [9] = assay: Antibacterial activity against extended-spectrum beta-lactamase-negative Escherichia coli 1515 after 18 hrs by agar dilution method; assay type: functional; details: Escherichia coli, 1515, 18 h
Escherichia coli [10] = assay: Antibacterial activity against extended-spectrum beta-lactamase-negative Escherichia coli 12-14 after 18 hrs by agar dilution method; assay type: functional; details: 12-14, 18 h
Escherichia coli [11] = assay: Antibacterial activity against extended-spectrum beta-lactamase-positive Escherichia coli 12-15 after 18 hrs by agar dilution method; assay type: functional; details: 12-15, 18 h
Klebsiella pneumoniae [12] = assay: Antibacterial activity against extended-spectrum beta-lactamase-positive Klebsiella pneumoniae ATCC 700603 after 18 hrs by agar dilution method; assay type: functional; details: Klebsiella pneumoniae, 700603, 18 h
Klebsiella pneumoniae [13] = assay: Antibacterial activity against extended-spectrum beta-lactamase-negative Klebsiella pneumoniae 7 after 18 hrs by agar dilution method; assay type: functional; details: Klebsiella pneumoniae, 7, 18 h
Klebsiella pneumoniae [14] = assay: Antibacterial activity against NDM-1 positive Klebsiella pneumoniae ATCC BAA-2146 after 18 hrs by agar dilution method; assay type: functional; details: ATCC BAA-2146, 18 h
Klebsiella pneumoniae [15] = assay: Antibacterial activity against extended-spectrum beta-lactamase-negative Klebsiella pneumoniae 12-4 after 18 hrs by agar dilution method; assay type: functional; details: 12-4, 18 h
Klebsiella pneumoniae [16] = assay: Antibacterial activity against extended-spectrum beta-lactamase-positive Klebsiella pneumoniae 12-8 after 18 hrs by agar dilution method; assay type: functional; details: 12-8, 18 h
Pseudomonas aeruginosa [17] = assay: Antibacterial activity against Pseudomonas aeruginosa ATCC 27853 after 18 hrs by agar dilution method; assay type: functional; details: ATCC 27853, 18 h
Pseudomonas aeruginosa [18] = assay: Antibacterial activity against Pseudomonas aeruginosa PAO1 after 18 hrs by agar dilution method; assay type: functional; details: PAO1, 18 h
Pseudomonas aeruginosa [19] = assay: Antibacterial activity against Pseudomonas aeruginosa 12-16 after 18 hrs by agar dilution method; assay type: functional; details: 12-16, 18 h
[20] = test system: Acinetobacter calcoaceticus; assay: Antibacterial activity against Acinetobacter calcoaceticus ATCC 19606 after 18 hrs by agar dilution method; assay type: functional; details: ATCC 19606, 18 h
Enterobacter cloacae = assay: Antibacterial activity against Enterobacter cloacae ATCC 43560 after 18 hrs by agar dilution method; assay type: functional; details: ATCC 43560, 18 h
Klebsiella aerogenes = assay: Antibacterial activity against Enterobacter aerogenes ATCC 13048 after 18 hrs by agar dilution method; assay type: functional; details: ATCC 13048, 18 h
Serratia marcescens = assay: Antibacterial activity against Serratia marcescens ATCC 21074 after 18 hrs by agar dilution method; assay type: functional; details: ATCC 21074, 18 h
Morganella morganii = assay: Antibacterial activity against Morganella morganii ATCC 25830 after 18 hrs by agar dilution method; assay type: functional; details: ATCC 25830, 18 h
Providencia rettgeri = assay: Antibacterial activity against Providencia rettgeri ATCC 31052 after 18 hrs by agar dilution method; assay type: functional; details: ATCC 31052, 18 h
Proteus vulgaris = assay: Antibacterial activity against Proteus vulgaris ATCC 29905 after 18 hrs by agar dilution method; assay type: functional; details: ATCC 29905, 18 h
Proteus mirabilis = assay: Antibacterial activity against Proteus mirabilis 12-6 after 18 hrs by agar dilution method; assay type: functional; details: 12-6, 18 h
[21] = test system: Stenotrophomonas maltophilia; assay: Antibacterial activity against Stenotrophomonas maltophilia ATCC 13636 after 18 hrs by agar dilution method; assay type: functional; details: ATCC 13636, 18 h
Citrobacter freundii = assay: Antibacterial activity against Citrobacter freundii ATCC 43864 after 18 hrs by agar dilution method; assay type: functional; details: ATCC 43864, 18 h
[22] = test system: Mycobacterium tuberculosis; assay: Antibacterial activity against Mycobacterium tuberculosis H37Rv […] by agar dilution method; assay type: functional
[23] = test system: Mycobacterium tuberculosis; assay: Antibacterial activity against Mycobacterium tuberculosis isolate FJ05349 […] by agar dilution method; assay type: functional
[24] = test system: Mycobacterium tuberculosis; assay: Antibacterial activity against Mycobacterium tuberculosis isolate FJ05060 […] by agar dilution method; assay type: functional
HeLa = assay: Cytotoxicity against human HeLa cells after 48 hrs by SRB assay; assay type: functional, cell-based
Method in brief: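 HeLa human cervical carcinoma cells obtained from ATCC. Cytotoxicity was read by sulforhodamine B staining following an earlier published protocol, with doxorubicin hydrochloride as positive control. Values are reported as IC50.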

CNC(=N)NCCC/C=C/CCC[C@H](C)C[C@H](C)[C@H]1OC(=O)[C@H](C)[C@H](O)/C=C/[C@H](C)[C@H](O)C[C@H](O)[C@H](C)[C@@H](O)CC[C@H](C)[C@H](O)C[C@]2(O)O[C@H](C[C@@H](OC(=O)CC(=O)O)C[C@H](O)C[C@@H](O)[C@H](C)[C@H](O)/C=C/C=C/[C@@H]1C)C[C@H](O)[C@H]2O
MIC [1]: 4 to 32 mg/L (≈ 3.5 to 28 µM) | MIC (Staphylococcus aureus [2]): 4 to 32 mg/L (≈ 3.5 to 28 µM) | MIC (Staphylococcus aureus [3]): 4 to 32 mg/L (≈ 3.5 to 28 µM) | MIC (Enterococcus faecalis [4]): 64 mg/L (≈ 56 µM) | MIC (Enterococcus faecalis [5]): 64 mg/L (≈ 56 µM) | MIC (Enterococcus faecium [6]): 64 mg/L (≈ 56 µM) | MIC (Enterococcus faecium [7]): 64 mg/L (≈ 56 µM) | MIC (Candida albicans): 8 to 32 mg/L (≈ 7 to 28 µM) | MIC (Escherichia coli [8]): > 64 mg/L | MIC (Escherichia coli [9]): > 64 mg/L | MIC (Escherichia coli [10]): > 64 mg/L | MIC (Escherichia coli [11]): > 64 mg/L | MIC (Klebsiella pneumoniae [12]): > 64 mg/L | MIC (Klebsiella pneumoniae [13]): > 64 mg/L | MIC (Klebsiella pneumoniae [14]): > 64 mg/L | MIC (Klebsiella pneumoniae [15]): > 64 mg/L | MIC (Klebsiella pneumoniae [16]): > 64 mg/L | MIC (Pseudomonas aeruginosa [17]): > 64 mg/L | MIC (Pseudomonas aeruginosa [18]): > 64 mg/L | MIC (Pseudomonas aeruginosa [19]): > 64 mg/L | MIC [20]: > 64 mg/L | MIC (Enterobacter cloacae): > 64 mg/L | MIC (Klebsiella aerogenes): > 64 mg/L | MIC (Serratia marcescens): > 64 mg/L | MIC (Morganella morganii): > 64 mg/L | MIC (Providencia rettgeri): > 64 mg/L | MIC (Proteus vulgaris): > 64 mg/L | MIC (Proteus mirabilis): > 64 mg/L | MIC [21]: > 64 mg/L | MIC (Citrobacter freundii): > 64 mg/L | MIC [22]: 4 mg/L (≈ 3.5 µM) | MIC [23]: 4 to 16 mg/L (≈ 3.5 to 14 µM) | MIC [24]: 4 to 16 mg/L (≈ 3.5 to 14 µM) | IC50 (HeLa): 3 to 9 µM

CNC(=N)NCCC/C=C/CCC[C@H](C)C[C@H](C)[C@H]1OC(=O)[C@H](C)[C@H](O)/C=C/[C@H](C)[C@H](O)C[C@H](O)[C@H](C)[C@@H](O)CC[C@H](C)[C@H](O)C[C@]2(O)O[C@H](C[C@@H](O)C[C@H](OC(=O)CC(=O)O)C[C@@H](O)[C@H](C)[C@H](O)/C=C/C=C/[C@@H]1C)C[C@H](O)[C@H]2O
MIC [1]: 4 to 32 mg/L (≈ 3.5 to 28 µM) | MIC (Staphylococcus aureus [2]): 4 to 32 mg/L (≈ 3.5 to 28 µM) | MIC (Staphylococcus aureus [3]): 4 to 32 mg/L (≈ 3.5 to 28 µM) | MIC (Enterococcus faecalis [4]): 64 mg/L (≈ 56 µM) | MIC (Enterococcus faecalis [5]): 64 mg/L (≈ 56 µM) | MIC (Enterococcus faecium [6]): 64 mg/L (≈ 56 µM) | MIC (Enterococcus faecium [7]): 64 mg/L (≈ 56 µM) | MIC (Candida albicans): 8 to 32 mg/L (≈ 7 to 28 µM) | MIC (Escherichia coli [8]): > 64 mg/L | MIC (Escherichia coli [9]): > 64 mg/L | MIC (Escherichia coli [10]): > 64 mg/L | MIC (Escherichia coli [11]): > 64 mg/L | MIC (Klebsiella pneumoniae [12]): > 64 mg/L | MIC (Klebsiella pneumoniae [13]): > 64 mg/L | MIC (Klebsiella pneumoniae [14]): > 64 mg/L | MIC (Klebsiella pneumoniae [15]): > 64 mg/L | MIC (Klebsiella pneumoniae [16]): > 64 mg/L | MIC (Pseudomonas aeruginosa [17]): > 64 mg/L | MIC (Pseudomonas aeruginosa [18]): > 64 mg/L | MIC (Pseudomonas aeruginosa [19]): > 64 mg/L | MIC [20]: > 64 mg/L | MIC (Enterobacter cloacae): > 64 mg/L | MIC (Klebsiella aerogenes): > 64 mg/L | MIC (Serratia marcescens): > 64 mg/L | MIC (Morganella morganii): > 64 mg/L | MIC (Providencia rettgeri): > 64 mg/L | MIC (Proteus vulgaris): > 64 mg/L | MIC (Proteus mirabilis): > 64 mg/L | MIC [21]: > 64 mg/L | MIC (Citrobacter freundii): > 64 mg/L | MIC [22]: 4 mg/L (≈ 3.5 µM) | MIC [23]: 4 to 16 mg/L (≈ 3.5 to 14 µM) | MIC [24]: 4 to 16 mg/L (≈ 3.5 to 14 µM) | IC50 (HeLa): 3 to 9 µM
